In ChEMBL document CHEMBL2407009, “Rotenoids from Boerhaavia diffusa as potential anti-inflammatory agents” (J Nat Prod, 2013):
Each block holds one molecule with its values, some of them ahead of it.

What was measured:
[1] = biological target: T1, Prostaglandin G/H synthase 1 (Ovis aries) (UniProt P05979); test: Inhibition of ovine COX1 assessed as PGF2alpha production by reduction of PGH2 with stannous chloride at 40 uM by enzyme immunoassay relative to control
T1 sequence (whole entry): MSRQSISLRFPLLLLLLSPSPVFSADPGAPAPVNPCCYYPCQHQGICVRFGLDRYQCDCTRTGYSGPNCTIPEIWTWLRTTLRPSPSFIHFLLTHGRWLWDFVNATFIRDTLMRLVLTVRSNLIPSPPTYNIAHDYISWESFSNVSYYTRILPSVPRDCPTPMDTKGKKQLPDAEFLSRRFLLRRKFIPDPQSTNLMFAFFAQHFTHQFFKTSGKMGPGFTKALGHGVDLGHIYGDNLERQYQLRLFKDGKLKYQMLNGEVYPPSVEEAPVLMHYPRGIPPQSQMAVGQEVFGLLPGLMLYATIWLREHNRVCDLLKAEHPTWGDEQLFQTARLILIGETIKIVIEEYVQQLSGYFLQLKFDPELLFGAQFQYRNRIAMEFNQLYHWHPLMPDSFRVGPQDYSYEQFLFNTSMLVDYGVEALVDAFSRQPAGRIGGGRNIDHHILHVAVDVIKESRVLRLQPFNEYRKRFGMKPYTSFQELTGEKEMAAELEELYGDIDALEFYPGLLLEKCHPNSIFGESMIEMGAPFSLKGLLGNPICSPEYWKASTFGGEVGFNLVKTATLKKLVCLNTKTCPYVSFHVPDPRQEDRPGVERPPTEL
Outline: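 Ovine COX inhibitor screening kit run per manufacturer. Enzyme converts arachidonic acid to PGH2, which SnCl2 reduces to PGF2α, quantified by enzyme immunoassay. DMSO stocks; final test concentration 40 μM. Percent inhibition calculated against control incubations. Means ± SEM, n = 2−3.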

Ovis aries = species on record: Ovis aries; test: Selectivity ratio of IC50 for ovine COX1 to IC50 for ovine COX2
Outline: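 Ratio of COX-1 IC50 to COX-2 IC50. Both IC50s come from concentration−inhibition curves in the ovine enzyme kit assay, with PGF2α (from SnCl2 reduction of PGH2) measured by enzyme immunoassay.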

[2] = biological target: T2, Prostaglandin G/H synthase 1 (Ovis aries, UniProt P05979); test: Inhibition of ovine COX1 assessed as PGF2alpha production by reduction of PGH2 with stannous chloride by enzyme immunoassay
T2 sequence (P05979 whole entry): T1 sequence (whole entry)
Outline: (§1)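 Ovine COX-1 or COX-2 from screening kit used per manufacturer; arachidonic acid substrate, PGH2 reduced by SnCl2 to PGF2α and read by enzyme immunoassay. DMSO stock solutions. Percent inhibition relative to control incubations; IC50 obtained from concentration−inhibition response curves. Means ± SEM, n = 2−3.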

[3] = biological target: T3, Prostaglandin G/H synthase 2 (Ovis aries, UniProt P79208); test: Inhibition of ovine COX2 assessed as PGF2alpha production by reduction of PGH2 with stannous chloride by enzyme immunoassay; outline: as §1
T3 sequence (P79208 whole entry): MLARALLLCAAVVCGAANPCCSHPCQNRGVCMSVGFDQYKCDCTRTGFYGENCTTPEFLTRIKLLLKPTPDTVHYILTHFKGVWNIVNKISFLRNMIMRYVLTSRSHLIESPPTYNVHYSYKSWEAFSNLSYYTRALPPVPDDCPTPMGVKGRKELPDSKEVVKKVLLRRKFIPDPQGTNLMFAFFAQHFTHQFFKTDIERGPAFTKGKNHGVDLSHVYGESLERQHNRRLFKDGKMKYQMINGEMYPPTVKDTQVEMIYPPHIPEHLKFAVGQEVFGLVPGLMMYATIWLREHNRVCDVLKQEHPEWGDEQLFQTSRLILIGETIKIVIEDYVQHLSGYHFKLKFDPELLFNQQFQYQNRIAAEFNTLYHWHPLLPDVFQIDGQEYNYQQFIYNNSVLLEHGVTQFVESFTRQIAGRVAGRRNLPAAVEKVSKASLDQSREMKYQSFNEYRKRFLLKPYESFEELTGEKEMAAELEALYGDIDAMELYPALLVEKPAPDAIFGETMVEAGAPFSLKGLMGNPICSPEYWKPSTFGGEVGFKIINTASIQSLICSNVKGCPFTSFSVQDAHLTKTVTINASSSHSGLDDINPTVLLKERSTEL

Rattus norvegicus [4] = test: Antiinflammatory activity in Sprague-Dawley rat assessed as inhibition of carrageenan-induced paw edema at 50 mg/kg, po administered 1 hr before carrageenan challenge measured after 3 hrs relative to control; format: functional
Outline: (§2)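 Female Sprague-Dawley rats (160−180 g), fasted overnight, six per group. Samples suspended in freshly prepared 0.5% hydroxypropyl methyl cellulose, given orally; control group received vehicle (normal saline). 1 h after dosing, 100 μL of 1% carrageenan in saline injected subcutaneously into left hind paw. Paw volume read by plethysmometer before and at 3 and 5 h; edema = final minus basal volume. Mean ± SEM, one-way ANOVA with Dunnett's test versus control.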

Rattus norvegicus [5] = test: Antiinflammatory activity in Sprague-Dawley rat assessed as inhibition of carrageenan-induced paw edema at 100 mg/kg, po administered 1 hr before carrageenan challenge measured after 5 hrs relative to control; format: functional; outline: as §2
Rattus norvegicus [6] = test: Antiinflammatory activity in Sprague-Dawley rat assessed as inhibition of carrageenan-induced paw edema at 100 mg/kg, po administered 1 hr before carrageenan challenge measured after 3 hrs relative to control; format: functional; outline: as §2
Rattus norvegicus [7] = test: Antiinflammatory activity in Sprague-Dawley rat assessed as inhibition of carrageenan-induced paw edema at 50 mg/kg, po administered 1 hr before carrageenan challenge measured after 5 hrs relative to control; format: functional; outline: as §2

SMILES: COc1cc(O)c2c(c1)O[C@@H]1COc3c(O)cccc3[C@@]1(O)C2=O (relative stereo)
inhibition [1]: 47.2%

SMILES: COc1c(O)c(C)c(O)c2c(=O)c3c(oc12)C(O)Oc1ccccc1-3 (racemic)
IC50 [2]: 25.9 µM

SMILES: CC(C)Cc1ccc(C(C)C(=O)O)cc1 (centres undefined) [IBUPROFEN]
inhibition in vivo at 50 mg/kg (Rattus norvegicus [4]): 35.8%
inhibition in vivo at 100 mg/kg (Rattus norvegicus [5]): 50.4%
inhibition in vivo at 100 mg/kg (Rattus norvegicus [6]): 42.7%
inhibition in vivo at 50 mg/kg (Rattus norvegicus [7]): 43.5%

SMILES: Cc1c(O)cc2oc3c(c(=O)c2c1O)-c1ccc(O)cc1OC3O (centres undefined) [BOERAVINONE E]
IC50 [2]: 23.9 µM

Second part, led by results:

inhibition [1]: 59.9%
SMILES: COc1cc(O)c2c(=O)c3c(oc2c1)C(O)Oc1c(O)cccc1-3 (racemic)

Ratio IC50 (Ovis aries): 0.79
IC50 [2]: 21.7 µM
IC50 [3]: 25.5 µM
SMILES: O=c1c2c(oc3cc(O)cc(O)c13)C(O)Oc1cc(O)ccc1-2 (racemic)

IC50 [2]: 32.9 µM
SMILES: COC1Oc2ccccc2-c2c1oc1cc(O)c(C)c(O)c1c2=O (centres undefined) [BOERAVINONE A]

inhibition [1]: 59.4%
SMILES: COC1Oc2ccccc2-c2c1oc1cc(O)cc(O)c1c2=O (racemic)

IC50 [2]: 25 µM
SMILES: Cc1c(O)cc2oc3c(c(=O)c2c1O)-c1ccccc1OC3O (centres undefined) [BOERAVINONE B]
inhibition in vivo at 50 mg/kg (Rattus norvegicus [4]): 48.3%
inhibition in vivo at 50 mg/kg (Rattus norvegicus [7]): 56.7%

Ratio IC50 (Ovis aries): 1.09
IC50 [2]: 33.1 µM
IC50 [3]: 31.4 µM
SMILES: COc1c(O)c(C)c(O)c2c(=O)c3c(oc12)C(OC)Oc1ccccc1-3 (racemic)
